Hits are enriched below; roughly 1.9% of the tested compounds scored in any of these assays.
SR-BI uptake up = enhances SR-BI lipid uptake from DiI-HDL; actives 0.096% (n = 320,000); AID 504775; CHO ldlA[mSR-BI] cells, DiI-HDL uptake fluorescence, 3 h; 100 = double the neutral-control signal; activation, % at 12.5 µM;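 active = mean replicate activation of at least 60% and every replicate at or above 60%; inconclusive = mean or all-replicate condition met, but not both; inactive = mean below 60% and not all replicates reaching 60%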
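Material: SR-BI-overexpressing, LDLR-lacking CHO cells; schedule: compound exposure 3 h, 37 °C; reagent: DiI-labelled HDL at 10 µg/mL final; technique: bottom-read fluorescence, 550/595 nm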
SR-BI HDL uptake = blocks mouse SR-BI lipid uptake from DiI-HDL. actives 0.96% (n = 320,000). ldlA[mSR-BI] CHO cells, DiI-HDL uptake fluorescence, 3 h. inhibition, % at 12.5 µM. Q61009;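 active = mean replicate inhibition of at least 70% and a set share of replicates each scoring 70 or more; inconclusive = meets just one of the two criteria; inactive = fails both criteria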
Target sequence (Q61009 whole entry, looked up): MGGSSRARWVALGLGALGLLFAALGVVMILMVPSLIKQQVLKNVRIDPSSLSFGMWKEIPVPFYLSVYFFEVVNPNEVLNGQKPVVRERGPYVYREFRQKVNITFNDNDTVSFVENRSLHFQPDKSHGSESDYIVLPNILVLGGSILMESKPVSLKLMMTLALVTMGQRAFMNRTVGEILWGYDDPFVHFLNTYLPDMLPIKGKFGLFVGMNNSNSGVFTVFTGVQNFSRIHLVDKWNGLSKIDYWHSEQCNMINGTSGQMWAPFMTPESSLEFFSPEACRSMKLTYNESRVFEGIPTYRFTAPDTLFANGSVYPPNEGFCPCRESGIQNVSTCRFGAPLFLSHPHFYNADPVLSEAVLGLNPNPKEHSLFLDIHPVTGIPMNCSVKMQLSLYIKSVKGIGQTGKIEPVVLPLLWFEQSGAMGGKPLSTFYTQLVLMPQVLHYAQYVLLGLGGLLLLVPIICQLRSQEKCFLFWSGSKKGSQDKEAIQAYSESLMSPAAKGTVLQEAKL
N-glyco inh = N-linked glycosylation inhibition; D54 ERlucT glycosylation luciferase reporter, 24 h; percent of 100 nM tunicamycin response; reporter increase, % at 12.5 µM; actives 0.23% (n = 360,000); AID 588692;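 active = mean luciferase reporter signal, scaled so untreated is 0 and the glycosylation-blocking control 100, at or above a set limit in every replicate; inconclusive = mean reaches the limit but not every replicate does; inactive = mean below the limit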;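 also: luciferase carries N-glycosylation sites so blocking glycosylation raises the light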
PglD DTNB = inhibitors of Campylobacter jejuni PglD acetyltransferase; purified PglD enzyme, DTNB colorimetric CoA detection; inhibition, % at 12.5 µM; actives 0.098% (n = 360,000); in the data active = inhibition above about 16%, passing the limit was not always enough; inconclusive = no clear call, values can overlap the other calls
Env fusion inh = inhibitors of HIV Env-mediated cell fusion; HeLa-JRFL Env/CEM21 cell fusion, luciferase; inhibition, % at 12.3 µM; actives 1.1% (n = 360,000);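 active = mean replicate inhibition score of at least 50 and every replicate individually at or above 50; inconclusive = only one of the two criteria met; inactive = mean below 50 and not all replicates reaching 50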
Rtt109 Vps75 = blocks Candida albicans Rtt109/Vps75 acetyltransferase activity. actives 0.16% (n = 330,000). AID 540336. purified Rtt109/Vps75, ThioGlo CoA-SH fluorescence, 4 h. inhibition, % at 34.9 µM;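 active = inhibition of at least 50% in every replicate; inconclusive = best replicate reaches 50% inhibition but some replicates fall short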
Each line names hits and unclear results; the compound was inactive in the other large screens; [ ] = dose if it differs, or a comment.

COc1ccc(-c2cc(C(F)(F)F)nc(SCC(=O)NCc3ccco3)n2)cc1OC	SR-BI HDL uptake 81 (no result: Env fusion inh)
COc1ccc(C(=O)N/N=C/c2sc3ccccc3c2O)cc1	SR-BI HDL uptake 120 (no result: PglD DTNB, Env fusion inh)
COc1ccc(Oc2ccccc2/C=C/C(=O)O)cc1	SR-BI uptake up 536
Cn1c(SCC(=O)N2CCN(c3ccccc3)CC2)nnc1-c1ccncc1	none (no result: Env fusion inh)
CC[n+]1c(/C=C/N(C)c2ccccc2)n(-c2ccccc2)c2ccc(-c3nc4ccccc4s3)cc21	SR-BI HDL uptake 78 (no result: Env fusion inh)
CC=Cc1ccc2n(c1=O)C[C@H]1[C@H](CO)[C@@H](C(=O)NC3Cc4ccccc4C3)[C@@H]2N1C(C)=O (mixture of isomers)	none (no result: SR-BI uptake up, SR-BI HDL uptake, N-glyco inh, Env fusion inh, Rtt109 Vps75)
Cc1csc2nc3cc(C(N)=O)ccc3c(=O)n12	none
Cc1cccc(C(=O)NNC(=O)c2ccc(Cl)cc2)c1O	SR-BI HDL uptake 75 (no result: Env fusion inh)
C[C@@H]1CCCCO[C@@H](CN(C)CC2CCCCC2)[C@@H](C)CN([C@H](C)CO)C(=O)c2cc(NC(=O)Cc3ccccc3)ccc2O1	none (no result: SR-BI uptake up, SR-BI HDL uptake, N-glyco inh, Rtt109 Vps75)
C[C@H]1CN([C@@H](C)CO)S(=O)(=O)c2ccc(-c3ccc(F)cc3)cc2O[C@@H]1CN(C)C(=O)C1CC1	none (no result: SR-BI uptake up, SR-BI HDL uptake, N-glyco inh, PglD DTNB, Rtt109 Vps75)
CCCNC(=O)C[C@@H]1C[C@@H]2c3cc(NC(=O)Cc4ccncc4)ccc3O[C@@H]2[C@H](CO)O1	Env fusion inh 91[16.7 µM] (no result: SR-BI uptake up, SR-BI HDL uptake, N-glyco inh, Rtt109 Vps75)
O=C(C[C@@H]1C[C@@H]2c3cc(NC(=O)Cc4ccncc4)ccc3O[C@@H]2[C@H](CO)O1)NCCc1ccccc1	none (no result: SR-BI uptake up, SR-BI HDL uptake, N-glyco inh, Rtt109 Vps75)
COc1cc(C(=O)NCC2CCCO2)ccc1OCc1c(C)noc1C (stereo not given)	none
C[C@@H]1CCCCO[C@H](CN(C)S(=O)(=O)c2cn(C)cn2)[C@H](C)CN([C@@H](C)CO)C(=O)c2cc(NC(=O)Nc3ccc(F)cc3)ccc2O1	none (no result: SR-BI uptake up, SR-BI HDL uptake, N-glyco inh, Rtt109 Vps75)
C[C@@H]1CN([C@H](C)CO)C(=O)Cc2cc(NC(=O)Nc3cccc4ccccc34)ccc2O[C@@H]1CN(C)S(=O)(=O)c1ccc(F)cc1	none (no result: SR-BI uptake up, SR-BI HDL uptake, N-glyco inh, Rtt109 Vps75)
COc1ccccc1S(=O)(=O)N[C@H]1C=C[C@@H](CC(=O)N2CCN(C)CC2)O[C@@H]1CO	none (no result: SR-BI uptake up, SR-BI HDL uptake, N-glyco inh, Rtt109 Vps75)
O=C(Nc1ccccc1F)N1C[C@@H]2[C@H](c3ccccc31)[C@@H](CO)N2C(=O)c1ccccn1	none (no result: SR-BI uptake up, SR-BI HDL uptake, N-glyco inh, Env fusion inh, Rtt109 Vps75)
O=C(Nc1ccccc1N1CCN(c2ccccc2)CC1)c1ccccc1F	SR-BI HDL uptake 75 (no result: PglD DTNB)
CC1=Nc2ccccc2/C1=C\c1nc(-c2ccccc2)oc1O	none (no result: SR-BI uptake up)
CC1CCN(C(=O)c2ncn3c2C(=O)NC[C@@H]3C)CC1	Env fusion inh 101 (no result: SR-BI uptake up, SR-BI HDL uptake, N-glyco inh, PglD DTNB, Rtt109 Vps75)
C[C@H]1CNC(=O)c2c(C(=O)N(C)Cc3ccccc3)ncn21	none (no result: SR-BI uptake up, SR-BI HDL uptake, N-glyco inh, PglD DTNB, Rtt109 Vps75)
COc1ccc(C(=O)N/N=C/C(=O)c2ccccc2)cc1	none
Cc1cccc(COC[C@H](Cc2ccccc2)N2CCN(C(=O)c3ccc(Cl)c(Cl)c3)CCC2=O)c1	Env fusion inh 83 (no result: SR-BI uptake up, SR-BI HDL uptake, N-glyco inh, PglD DTNB, Rtt109 Vps75)
CCCCCCOc1ccc(OC(=O)c2ccncc2)cc1	Env fusion inh 70
COC(=O)c1c(C)oc(C)c1S(=O)(=O)NC(c1ccccc1)c1ccccc1	Env fusion inh 68
O=C(C[C@H]1C[C@H]2c3cc(NC(=O)Cc4ccncc4)ccc3O[C@H]2[C@@H](CO)O1)NCc1ccncc1	Env fusion inh 93[16.7 µM] (no result: SR-BI uptake up, SR-BI HDL uptake, N-glyco inh, Rtt109 Vps75)
CNC[C@H]1Oc2ccc(NC(=O)CCCN(C)C)cc2C(=O)N([C@@H](C)CO)C[C@H]1C	none (no result: SR-BI uptake up, SR-BI HDL uptake, N-glyco inh, Rtt109 Vps75)
CCCC(=O)Nc1ccc2c(c1)C(=O)N(C)[C@H]1CC[C@H](CC(=O)NCc3ccccc3)O[C@@H]1CO2	none (no result: SR-BI uptake up, SR-BI HDL uptake, N-glyco inh, Rtt109 Vps75)
O=C(Nc1cccc(Cl)c1)Nc1cccc(Cl)c1	Env fusion inh 52
CN1CCn2cnc(C(=O)N3CCN(c4ccccc4)CC3)c2C1=O	none (no result: SR-BI uptake up, SR-BI HDL uptake, Rtt109 Vps75)
O=C(CSC1=NNC(c2ccccn2)S1)Nc1ccccc1 (stereo not given)	none
Cc1cc(NC(=O)COc2ccc(C)c(C)c2)no1	none (no result: SR-BI uptake up, SR-BI HDL uptake, PglD DTNB)
O=C(C1CCCC1)N1CCCCN2[C@H](C1)[C@H](c1ccc(C#CC3(O)CCCC3)cc1)[C@@H]2CO	none (no result: SR-BI uptake up, SR-BI HDL uptake, N-glyco inh, Env fusion inh, Rtt109 Vps75)
C[C@@H]1CN([C@@H](C)CO)C(=O)c2cccc(NC(=O)C3CCCCC3)c2O[C@@H]1CN(C)C(=O)Nc1ccc(F)cc1	none (no result: SR-BI uptake up, SR-BI HDL uptake, N-glyco inh, Env fusion inh, Rtt109 Vps75)
Cc1cc(NC(=O)CCCn2nc([N+](=O)[O-])cc2C)no1	none (no result: SR-BI uptake up, SR-BI HDL uptake)
